# Results reported in ChEMBL document CHEMBL4513216, “Probing the Open Global Health Chemical Diversity Library for Multistage-Active Starting Points for Next-Generation Antimalarials” (ACS Infect Dis, 2020).
# Assay: Toxicity liver stage against HepG2, at 10uM
# Assay type: cell-based
# Set-up: test concentration 10 uM, cell line HepG2-A16-CD81EGFP
# Settings: human, HepG2-A16-CD81EGFP cells; read-out: INHIBITION
# Method in brief: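 Uninfected HepG2-A16-CD81EGFP cells, 3 × 10^3 per well, 1536-well, plated on prespotted compound at 10 μM final, parasite-free screening media added to match infected plates; puromycin 10 μM positive, DMSO 0.5% negative; run in parallel with 48 h PbLuc assay at 37 °C, 5% CO2; viability by CellTiter-Glo luminescence, normalized to controls.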
row,SMILES,cytotoxicity at 10 µM [%]
1,CN(C)S(=O)(=O)N1CC[C@]2(C[C@@H](OCc3ccccn3)CO2)C1,10.1
2,Cc1ncc(CNC(=O)Cc2ccc(Cl)cc2)c(C2CCCN2C)n1 (stereo not drawn),-0.696
3,Cc1nc(C)c(C(=O)NCCNc2cc(N3CCCC3)ncn2)s1,-73.4
4,CCc1nc(C)c(C(=O)N(C)Cc2cnn(-c3cccc(OC)c3)c2)s1,11.7
5,O=S(=O)(c1cccs1)N1Cc2nc(CN3CCCCC3)oc2C1,-121
6,Cc1nc(NC(C)C)nc2c1CN(Cc1cccs1)CC2,0.718
7,CC(c1ccco1)N(C(=O)NCc1ccon1)C1CC1 (stereo not drawn),0.805
8,Cc1ccc(CNC2CCCc3c2cnn3C)s1 (stereo not drawn),-0.987
9,CCNS(=O)(=O)c1ccc2c(c1)c(=O)n(CC)c(=O)n2CC,10.4
10,Cc1cc(CN(C)CC2CC(C3CCCCC3)=NO2)no1 (stereo not drawn),22.4
11,CN(C)CCC1CCN(Cc2ccn(C)c(=O)c2)CC1,-12.5
12,Cc1cnc(N2CCC(c3ccccc3)CC2)nc1-c1ccnn1C,4.68
13,O=C(Cn1cc(C(=O)O)ccc1=O)Nc1cc(F)ccc1F,0.687
14,CCC(NCc1ncc[nH]1)c1nc(C(F)(F)F)cs1 (stereo not drawn),8.02
15,Cc1cccn2cc(CN3CCCC(O)C3)nc12 (stereo not drawn),2.25
16,O=C1CC(c2cccs2)c2cnn(C3CCCC3)c2N1 (stereo not drawn),23.3
17,COc1ccc(C2CCCN2S(=O)(=O)c2cc(F)ccc2F)cc1 (stereo not drawn),0.585
18,CSc1ccc(C(=O)N2CC(=O)N(CC(C)(C)C)CC(O)C2)cc1 (stereo not drawn),8.6
19,CSC1(CNC(=O)NC(C)c2ccc(F)c(F)c2)CCOCC1 (stereo not drawn),1.71
20,CC(=O)N1CCCN(C(=O)c2csc(-c3ccc(C)cc3C)n2)CC1,20.8
21,O=C(Nc1nccs1)NC1CCOc2ccccc21 (stereo not drawn),6.78
22,CO[C@H]1CN(C(=O)c2nc(-c3ccccc3)[nH]c2C)CC[C@H]1N,11.5
23,CC(C)c1nn(C)c(N(C)C)c1CNCc1ccc2c(c1)OCCO2,-12.6

row,SMILES,cytotoxicity at 10 µM [%]
1,Cc1cc(F)c2c(c1)CCCN2Cc1cc(=O)n(C)c(=O)n1C,8.1
2,CCC(O)CN1CCN(C(=O)Cc2cc(C)ccc2OC)CC1 (stereo not drawn),-30.9
3,O=c1[nH]c(C2CCOC2)nc2ccc(Br)cc12 (stereo not drawn),7.85
4,Cc1cc(C[C@@H]2CCC[C@H]2NCc2c[nH]nc2-c2ccccc2)on1,-14
5,CN1CCCCC1CCC(=O)NCCCn1nccc1C1CC1 (stereo not drawn),-22.9
6,CCn1cc(S(=O)(=O)N2CCCC3(CC=CNC3=O)C2)cn1 (stereo not drawn),-2.92
7,COc1ccc(C(CNC(=O)c2cnc(C)cn2)N2CCOCC2)cc1 (stereo not drawn),3.04
8,Cc1nc(CN2CCCN(C(=O)C(C)OCC3CC3)CC2)cs1 (stereo not drawn),-3.87
9,COc1nsc2nc(C3CCCN3C(C)=O)ccc12 (stereo not drawn),6.78
10,Cc1cccc(C(=O)N2CCCC2)c1NCC(=O)NC(C)(C#N)C1CC1 (stereo not drawn),-6.8
11,O=C(NCCc1ccco1)Nc1cc(C(F)(F)F)c[nH]c1=O,-12.3
12,c1ccc(-c2nc(CCNCc3ccncc3)co2)cc1,6.07
13,C[C@H]1C[C@@H]2CCN(CC3CCOCC3)C[C@H]2O1,10.3
14,CC(C)c1cc(C(=O)N2CCc3ccccc3C2C(=O)O)nn1C (stereo not drawn),-2.53
15,CS(=O)(=O)CC(=O)N1C[C@H]2CCC[C@@]2(COCc2ccccn2)C1,4.35
16,O=C(CN1CCOCS1(=O)=O)NCc1ccccc1,1.09
17,Cc1ccc(C(=O)N2CC[C@@H](N(C)C)[C@@H]2Cc2cnn(C)c2)cn1,-73.4
18,CC(C)Cn1cncc1CNC(=O)c1cccc(CC2CCNCC2)c1,-4.47
19,Cn1c(C(N)=O)cc2c1CN(C(=O)C1CCCN(C3CCCC3)C1)CC2 (stereo not drawn),-47.1
20,Cc1cc(N)nc(SC2CCCN(Cc3ccccc3)C2=O)n1 (stereo not drawn),-5.45
21,N#CCSCCCN1CCN(C(=O)c2ccc(Cl)cc2)CC1,-10.3
22,COC(=O)NCC(=O)NC1CC(C)(C)Cc2oc(C)cc21 (stereo not drawn),-20.8
23,c1ccc(CCN2CCCC(c3ccnc4nccn34)C2)cc1 (stereo not drawn),4.22

row,SMILES,cytotoxicity at 10 µM [%]
1,COCc1noc(CCNc2nc(CC3CC3)nc3c2CCNCC3)n1,-4.1
2,CCN1CCn2c(C)cnc2C12CCN(C(=O)c1ccco1)CC2,4.56
3,Cc1oc(-c2ccccc2)nc1CN1CCC(c2ccnn2C)CC1,15.6
4,O=C(c1cc[nH]n1)N1CC[C@@H]2CN(Cc3ccccc3)S(=O)(=O)[C@@H]2CC1,4.35
5,CN(C)Cc1cncc2c1CCN(Cc1ccoc1)C2,-103
6,CCCC(O)CN1CCC(=O)N(CCOC)Cc2cc3c(cc21)OCO3 (stereo not drawn),6.91
7,c1csc(C(CNCc2cccc3c2OCO3)N2CCOCC2)c1 (stereo not drawn),-44.4
8,Cc1cccc(OCCC(=O)N(C)CCNS(C)(=O)=O)c1C,3.35
9,COc1ccc(CC(=O)NC2(C)CCS(=O)(=O)C2)cc1F (stereo not drawn),2.05
10,O=C(c1ccc(-n2cccn2)cc1Cl)N1CCCC(O)(CO)C1 (stereo not drawn),-0.226
11,Cc1cccnc1N1CCC(c2nccn2Cc2cscn2)CC1,-0.65
12,CN(CCNS(C)(=O)=O)CC(c1cccs1)N1CCOCC1 (stereo not drawn),-3.43
13,CC(O)CN(CC(=O)NC(=O)NC1CC1)c1ccccc1 (stereo not drawn),-2.14
14,COCCNC(=O)N1CCCC(COc2ccccc2)C1 (stereo not drawn),0.186
15,Cc1noc(C)c1CN1C[C@@H](C(=O)O)[C@H](c2ccccn2)C1,-6.9
16,CC(C)Cn1c(=O)n(CCCn2cccn2)c2cc(C(=O)O)cnc21,1.18
17,Cc1cnc(N2Cc3cnn(Cc4ccc(F)cc4)c3C2)nc1N(C)C,6.02
18,CC(C)CN1CC(O)CN(S(=O)(=O)c2ccccc2)CC1=O (stereo not drawn),1.74
19,CN1CCCCC1c1cncc(N2CCC(O)CC2)n1 (stereo not drawn),2.54
20,Cc1nc(C(=O)N2CCCC2c2cncc(CN3CCCC3)n2)co1 (stereo not drawn),8.99
21,Cn1ncc2c1NC(=O)CC2c1cc(Cl)ccc1F (stereo not drawn),78.6
22,OCC1CCCN1c1cc(NCc2ccc(Cl)s2)ncn1 (stereo not drawn),-2.96
23,Cc1nnc(CN(C)CCCOc2cccc(Cl)c2)o1,2.51

row,SMILES,cytotoxicity at 10 µM [%]
1,Cn1cccc1CCC(=O)N1CCC2(CC1)c1ccccc1CC2O (stereo not drawn),-8.57
2,CN(Cc1ccccc1)CC1(O)CCCN(CC(C)(C)C)C1=O (stereo not drawn),-12.4
3,CCOc1ccc(CN2C(=O)CC(C)(C(C)C)C2=O)nc1 (stereo not drawn),-5.51
4,Cc1cc(C)n(CCNCc2cc(-c3ccc(F)cc3)c[nH]c2=O)n1,-5.24
5,CCN1CCCC1CN(CCN(C)C)S(=O)(=O)c1cccc(C#N)c1 (stereo not drawn),-12.1
6,Cc1ccc(C#N)c(N2CCC(c3nccn3Cc3cscn3)CC2)n1,-6.96
7,Cc1ccc(N(C)CC(O)COCc2ccccc2F)c(C)c1 (stereo not drawn),18
8,COc1ccccc1C(=O)NCCC(=O)Nc1c(C)nn(C)c1C,-9.49
9,CC(=O)NC(C)C(=O)NCc1ccc(N2CCNC(=O)C2)cc1 (stereo not drawn),2.03
10,CC(C)c1csc(NC(=O)NC2CCCN(c3cnn(C)c3)C2)n1 (stereo not drawn),15
11,OCCN1CCN(Cc2cc3c(cc2Br)OCCO3)CC1,7.59
12,CN(C)c1cnn(CC(=O)N2Cc3ccccc3C2)c(=O)c1,4.52
13,CC(C)NC(=O)C1CN(C(=O)Nc2ccc(F)cc2)CC12CCOCC2 (stereo not drawn),-80.9
14,CC(=O)NCC(=O)N1CCc2c(CN(C)C)nn(C(C)C)c2C1,-4.94
15,N#Cc1csc(CNCCOc2ncccc2Cl)c1,8.01
16,CC(C)C(C)(CNC(=O)OC(C)(C)C)NC(=O)c1cnccn1 (stereo not drawn),-6.62
17,CCCc1cc(=O)[nH]c(SCc2ccccn2)n1,-3.53
18,COC(=O)N1CCCC(NC(=O)NCc2ccc(C)nc2)C1 (stereo not drawn),-4.73
19,Cn1ccc2c(C(=O)NCCCN3CCCC3)cccc21,-18.3
20,Fc1cnc(N2CCCC3(CCN(Cc4nccs4)C3)C2)nc1 (stereo not drawn),-67.9
21,CCOCCN1CCN(CC2(O)CCCCC2)CC1,1.34
22,CC(C)Cc1ncc2c(n1)CN(C(=O)c1ccc(Cn3ccnc3)o1)C2,3.09
23,O=C(NCC(O)c1cccc(F)c1)c1cccnc1O (stereo not drawn),-1.68

row,SMILES,cytotoxicity at 10 µM [%]
1,O=C(CCNC(=O)c1ccoc1)Nc1ccccc1F,-8.38
2,Cc1cnn(-c2ccc(S(N)(=O)=O)cc2F)c1,1.64
3,CCOC(=O)C(CO)NC(=O)CCc1cccc(OC2CCCC2)c1 (stereo not drawn),-7.08
4,CCn1cc(CN2CCCN(C3Cc4ccccc4C3)CC2)cn1,2.66
5,COCCCN1Cc2cccc(NC(=O)c3cc(F)ccc3F)c2C1,-1.74
6,O=C(c1cnc(-c2cnccn2)s1)N1CCCC(n2cccn2)C1 (stereo not drawn),-9.04
7,COCCN(Cc1ccncc1)C(=O)C1COc2ccccc2C1 (stereo not drawn),6.77
8,O=C(c1ncccn1)N1C[C@@H]2COC[C@]2(COCc2cccnc2)C1,-1.9
9,COc1ccc(CNC(C)Cn2cccn2)cc1F (stereo not drawn),-0.544
10,Cc1ccc(=O)n(CC(=O)N2CCCC(c3nc(C)c(C)s3)C2)n1 (stereo not drawn),-3.06
11,Cc1nn(C2CCS(=O)(=O)C2)c(O)c1Cc1cccc(Cl)c1 (stereo not drawn),-46.9
12,Cc1nc(C)c(CCNC(Cc2ccncc2)C(F)(F)F)s1 (stereo not drawn),-4.96
13,CCN(CC)C(=O)C1CCC2(CCNCC2)O1 (stereo not drawn),-162
14,COCCN(C)CCN1CC2(CCN(C3CCOCC3)CC2)OC1=O,4.5
15,O=S(=O)(NCC1COc2ccccc2C1)N1CCCCCC1 (stereo not drawn),-0.138
16,O=C(Cn1cccn1)N(CCO)CCSc1ccc(Cl)cc1,0.513
17,CCc1nc(C2CCCN2CCS(=O)(=O)c2ccccc2)no1 (stereo not drawn),-8.1
18,CN(C)CCN1CCCC12CCN(C(=O)c1cccnc1)CC2,4.68
19,CCC(CN1CCCC1)n1cncc1-c1cnn(Cc2ccccc2)c1 (stereo not drawn),3.92
20,Nc1c(C(=O)C2CCCN(C(=O)C3CC3)C2)cnn1-c1ccc(F)cc1 (stereo not drawn),6.12
21,Cc1ccc(N2CCCN(C(=O)CC3C=CCC3)CC2)nn1 (stereo not drawn),-9.2
